TRPC4 block – blocks the mouse TRPC4 cation channel; HEK293 TRPC4beta/mu-opioid, DAMGO-evoked Fluo4 calcium flux; hits give low values; B-score at 10 µM; hit rate 0.39% among 300,000;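 active = B-score over 3 SD under the library average, no early fluorescence shift, positive overall ratio signal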
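Assay system – HEK293 line stably carrying TRPC4beta and mu-opioid receptor · Doses – single dose · Detection – Fluo4 calcium-dye fluorescence, kinetic read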
Platelet DG rel – modulates dense granule release in human platelets | human platelet-rich plasma, SFLLRN dense granule ATP release, luminescence | inhibition, %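 (compounds screened at 7.5 µM in platelet-rich plasma)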 | hit rate 0.22% among 300,000;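 active = mean replicate score, as percent of positive control, at or above 50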
TRPC6 activator – mouse TRPC6 channel activation; B-score at 10 µM; HEK293-TRPC6 membrane potential dye fluorescence; hits give high values; AID 2550; Q61143; hit rate 0.13% among 310,000;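 active = B-score of the integrated fluorescence ratio above library mean plus 3 SD, and starting fluorescence ratio within library mean plus 5 SD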;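 also: higher score means more depolarization so channel activation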
Target sequence (Q61143 whole entry, looked up): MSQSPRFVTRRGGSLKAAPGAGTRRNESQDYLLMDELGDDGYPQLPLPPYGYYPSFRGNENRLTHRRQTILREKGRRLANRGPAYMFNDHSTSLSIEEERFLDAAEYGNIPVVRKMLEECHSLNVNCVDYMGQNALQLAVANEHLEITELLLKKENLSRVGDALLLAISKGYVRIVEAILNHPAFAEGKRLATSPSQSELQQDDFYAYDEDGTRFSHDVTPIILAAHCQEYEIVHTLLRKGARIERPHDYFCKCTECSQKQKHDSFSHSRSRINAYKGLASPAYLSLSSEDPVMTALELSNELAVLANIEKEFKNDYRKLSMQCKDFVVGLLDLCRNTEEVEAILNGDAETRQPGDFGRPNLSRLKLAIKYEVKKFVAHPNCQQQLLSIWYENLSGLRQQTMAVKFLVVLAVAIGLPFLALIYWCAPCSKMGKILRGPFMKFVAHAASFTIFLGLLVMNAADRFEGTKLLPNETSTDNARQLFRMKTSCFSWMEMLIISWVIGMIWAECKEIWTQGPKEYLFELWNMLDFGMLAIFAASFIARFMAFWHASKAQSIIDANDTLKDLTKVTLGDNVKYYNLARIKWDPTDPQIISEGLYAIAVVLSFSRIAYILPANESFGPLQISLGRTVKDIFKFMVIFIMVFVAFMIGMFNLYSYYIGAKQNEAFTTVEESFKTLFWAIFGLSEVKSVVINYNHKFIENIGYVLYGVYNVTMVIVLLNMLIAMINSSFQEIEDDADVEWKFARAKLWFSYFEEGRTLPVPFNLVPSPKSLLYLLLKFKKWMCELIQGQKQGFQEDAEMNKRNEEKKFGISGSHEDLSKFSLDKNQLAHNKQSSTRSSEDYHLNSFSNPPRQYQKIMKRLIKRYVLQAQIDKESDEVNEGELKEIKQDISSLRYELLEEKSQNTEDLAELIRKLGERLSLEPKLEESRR
TRPC6 inhibitor – blocks the mouse TRPC6 cation channel; Q61143; HEK293-TRPC6, membrane potential dye, ACh-evoked depolarization; hits give low values; B-score at 10 µM; hit rate 1.1% among 310,000;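 active = B-score under library mean minus 3 SD, initial fluorescence not abnormally high, positive integrated signal ratio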;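 also: B-score derived from integrated fluorescence ratio over the kinetic read; more negative B-score means stronger inhibition of depolarization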
TRPC4 PAM – allosterically enhances the mouse TRPC4 cation channel; Q9QUQ5; hit rate 0.42% among 310,000; HEK293 TRPC4beta/mu-opioid, DAMGO EC20, Fluo-4 Ca2+ flux; hits give high values; B-score at 10 µM;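 active = B-score of calcium response area above 5 SD of library B-scores, with initial fluorescence ratio within 5 SD of library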;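 also: B-score of integrated fluorescence ratio over time as area under calcium response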
TRPC4 act – activators of mouse TRPC4 channel. Q9QUQ5. AID 2237. hit rate 0.49% among 310,000. B-score at 10 µM. HEK293 TRPC4beta/mu-opioid, Fluo4 calcium fluorescence; hits give high values;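 active = B-score above 5 SD of library B-scores, and initial fluorescence ratio not above library mean plus 5 SD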;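 also: positive B-score marks a calcium rise read as TRPC4 activation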
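Assay system: HEK293 cells stably co-expressing mouse TRPC4beta and mu-opioid receptor / Timing: Fluo4 dye loading 45 min at room temperature, 110 s recording / Signal: Fluo4 calcium-sensitive dye fluorescence, kinetic, 1 Hz baseline / Read-out: integrated baseline-normalised fluorescence ratio, converted to per-well B score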
TRPC4 sel inh 2 – mouse TRPC4 off-target activity of TRPC6 inhibitors, second screen; AID 2776; inhibition, % at 10 µM; hit rate 42% among 920; HEK293 TRPC4/MOR, membrane potential dye fluorescence; channel activated by saturating DAMGO dose; shares compounds with TRPC6 inhibitor;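 active = compounds whose fluorescence signal differed from control wells by over 3 SD, either direction, in both duplicate plates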
TRPC4 spec – mouse TRPC4 off-target activity of TRPC6 inhibitors; HEK293 TRPC4/mu-opioid, membrane potential fluorescence; shares compounds with TRPC6 inhibitor; activity change, negative = inhibition, % at 10 µM; hit rate 61% among 920;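 active = rise or fall in signal beyond 3 SD of buffer-only wells in both replicate plates, either sign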;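 also: integrated kinetic ratio of fluorescence range over baseline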
HEK293 MPD ctr 2-1 – second counter-screen for TRPC6 inhibitors: parental HEK293 cells; shares compounds with TRPC6 inhibitor; parental HEK293 membrane potential dye fluorescence; maximal acetylcholine challenge after compound addition; AID 2779; hit rate 31% among 920; signal change vs control, % at 10 µM;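 active = membrane potential signal moving either way by over 3 SD of the maximum-effect control, in both duplicate plates, meaning non-specific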
HEK293 MPD ctr-1 – counter-screen for TRPC6 inhibitors: effect in parental HEK293 cells | shares compounds with TRPC6 inhibitor | parental HEK293 membrane potential dye fluorescence | membrane potential signal change, % at 10 µM | hit rate 60% among 920 | AID 2780;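 active = membrane potential signal shifting up or down by more than 3 SD of buffer-only wells, on both duplicate plates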
HEK293 MPD ctr-2 – counter-screen for TRPC6 modulators: effect in parental HEK293 cells; shares compounds with TRPC6 inhibitor; membrane potential dye fluorescence; membrane potential signal change, % at 10 µM; hit rate 51% among 2,400; AID 488924;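 active = membrane potential signal moves up or down beyond 5 SD from buffer-only wells, on both duplicate plates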
HEK293 MPD ctr 2-2 – second counter-screen for TRPC6 modulators: effect in parental HEK293 cells; membrane potential dye fluorescence; after compound, maximal acetylcholine stimulation; inhibition, % at 10 µM; AID 488926; shares compounds with TRPC6 inhibitor; hit rate 14% among 2,400;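 active = membrane potential signal drops by more than 5 SD from the mean control signal, in both duplicate plates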;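 also: plate controls were acetylcholine ECmax control wells for no effect and buffer only wells for full effect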
TRPC4/MOR mod – mouse TRPC4 off-target activity of TRPC6 modulators; percent change from control (negative = decrease, positive = increase), % at 10 µM; shares compounds with TRPC6 inhibitor; hit rate 69% among 2,400; HEK293 TRPC4/mu-opioid, membrane potential fluorescence;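 active = membrane potential signal moved up or down beyond 5 SD of buffer control wells, in both duplicate plates, actives on both sides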;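 also: plate controls were assay buffer wells for no effect and DAMGO maximal-effect wells for full effect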
TRPC4/MOR inh 2 – second selectivity test of TRPC6 modulators against mouse TRPC4. shares compounds with TRPC6 inhibitor. HEK293 TRPC4/mu-opioid, membrane potential dye fluorescence; stimulated with maximal-effect DAMGO. inhibition, % at 10 µM. hit rate 55% among 2,400;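 active = drop in membrane potential signal beyond 5 SD of the control wells in both duplicate plates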;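 also: TRPC4 counter screen for TRPC6 hits run under conditions tuned for TRPC6 not TRPC4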
TRPC6 inh conf – mouse TRPC6 inhibitor confirmation | inhibition, % at 10 µM | shares compounds with TRPC6 inhibitor | HEK293-TRPC6, membrane potential dye, ACh-evoked depolarization | hit rate 43% among 3,300;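 active = fluorescence ratio falls more than 5 SD below the full-stimulation control mean, in both duplicate runs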;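 also: integrated fluorescence ratio of peak minus minimum over baseline after agonist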
TRPC6 act conf – confirmation of mouse TRPC6 activators. hit rate 11% among 2,800. HEK293-TRPC6 membrane potential dye fluorescence, FDSS. shares compounds with TRPC6 inhibitor. activation, % at 10 µM;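 active = ratio signal rise beyond 5 SD above unstimulated control wells' mean, seen in both duplicate runs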;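 also: plate controls were buffer EC0 wells for no effect and acetylcholine ECmax response for full effect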
* hit, by the source's call; i = inactive; · = no result given. A selection: hits, their analogues and other compounds. The true share with any hit is near 2.5%.

SMILES	TRPC4 block	Platelet DG rel	TRPC6 activator	TRPC6 inhibitor	TRPC4 PAM	TRPC4 act	HEK293 MPD ctr-2	HEK293 MPD ctr 2-2	TRPC4/MOR mod	TRPC4/MOR inh 2	TRPC6 inh conf	TRPC6 act conf	others
c1ccc(CN2CCN(C3=Nc4cccc5cccc3c45)CC2)cc1	i	4	i	-8.2*	i	i	-191%*	i	-50%*	72%*	68%*	i
Cc1sc2cc(-c3cccc([N+](=O)[O-])c3)c(-c3cccc([N+](=O)[O-])c3)c[n+]2c1C	i	-9	i	-6.7*	i	i	-332%*	96%*	-54%*	66%*	74%*	i
CCOC(=O)CN1N=C(/C=C/c2ccccc2)CCC1=O	i	1	i	i	i	i	·	·	·	·	·	·
Cc1[nH]c(=O)[nH]c(=O)c1/C=N/NC(=O)CCCCCNC(=O)OC(C)(C)C	i	-14	i	i	i	i	·	·	·	·	·	·
CCOc1cc(/C=C2\SC(=NC)N(C)C2=O)cc(Cl)c1OC(C)=O	i	-4	i	-5*	i	i	i	i	i	i	i	i
Cn1c2ccc(F)cc2c2nnc(SCC(=O)Nc3cccc(O)c3)nc21	i	7	i	i	i	i	·	·	·	·	·	·
Cc1cc(C)c2nc(C)cc(Nc3ccc(C(=O)N(C)C)cc3)c2c1	i	14	i	-5.4*	i	i	-114%*	i	-22%*	i	i	i
O=C1S/C(=C/c2ccc(N3CCOCC3)o2)C(=O)N1Cc1c(F)cccc1Cl	i	4	17*	i	i	i	i	i	100%*	i	i	i
C=CCn1c(=N)c(C(=O)NCCCOC)cc2c(=O)n3cc(C)ccc3nc21	i	2	i	-7.5*	i	i	·	·	·	·	i	i	TRPC4 sel inh 2=i;TRPC4 spec=2.7%*;HEK293 MPD ctr 2-1=-54%*;HEK293 MPD ctr-1=4.9%*
CC(NC(=O)CCc1c[nH]c2ccccc12)c1ccccc1 (stereo unspecified)	i	7	i	i	i	i	·	·	·	·	·	·
Cc1cc2cc(C)c(NCCNC(=O)c3ccccc3F)nc2cc1C	i	24	i	-5.9*	i	i	i	i	i	46%*	i	i
COCCCNC(=O)c1cc2c(=O)n3cccc(C)c3nc2n(C(C)C)c1=N	i	3	i	-5*	i	i	i	67%*	i	30%*	45%*	i
CCOC(=O)C1Cc2ccccc2CN1 (stereo unspecified)	i	-9	i	i	i	i	·	·	·	·	·	·
CCn1c2ccccc2c2cnc(N=CN(C)C)c(C#N)c21	i	7	i	i	i	i	·	·	·	·	·	·
O=C(COc1ccccc1)Nc1cc(NC(=O)COc2ccccc2)cc(C(=O)O)c1	i	5	i	i	i	i	·	·	·	·	·	·
CC1CCCN(S(=O)(=O)c2ccc(NC(=O)CNC3CCCC3)cc2)C1 (stereo unspecified)	i	-3	i	-6.7*	i	i	·	·	·	·	i	i	TRPC4 sel inh 2=54%*;TRPC4 spec=i;HEK293 MPD ctr 2-1=i;HEK293 MPD ctr-1=3.2%*
N=c1c(C(=O)NC2CCCC2)cc2c(=O)n3ccccc3nc2n1C1CCCCC1	i	3	i	-6.5*	i	i	-188%*	i	-30%*	50%*	44%*	i
Fc1ccc(N2CCN(C3=Nc4cccc5cccc3c45)CC2)cc1	i	6	i	-8.8*	i	i	-80%*	i	-38%*	74%*	68%*	i
COc1ccc(C(=O)N/N=C/c2ccccn2)cc1OC	i	1	i	-7*	i	i	-296%*	i	-50%*	40%*	38%*	i
COc1cc2ccccc2cc1C(=O)N(CCN(C)C)c1nc2c(OC)ccc(OC)c2s1	i	-17	i	i	i	i	·	·	·	·	·	·
CCOC(=O)C1Cc2c([nH]c3ccccc23)CN1 (stereo unspecified)	i	8	i	-8.6*	i	i	·	·	·	·	i	i	TRPC4 sel inh 2=i;TRPC4 spec=i;HEK293 MPD ctr 2-1=i;HEK293 MPD ctr-1=-0.1%*
CCn1c2c(c(=N)c3c1CCC3)CCC2	i	12	i	-7*	i	i	-234%*	i	-39%*	40%*	36%*	i
CC(=O)N=c1c(C#N)cc2c(=O)n3ccccc3nc2n1CCCOC(C)C	i	-42	i	i	i	i	·	·	·	·	·	·
CC1=NN(c2nc3ccccc3[nH]2)C(=O)C1Cc1ccccc1 (stereo unspecified)	i	-4	i	i	i	i	·	·	·	·	·	·
COc1ccc(OCC(=O)Nc2ccc(OC)c(S(=O)(=O)N3CCCCC3)c2)cc1	i	-4	i	i	i	i	·	·	·	·	·	·
O=C(CCN1C(=O)C2CC=CCC2C1=O)Nc1cc(C(F)(F)F)ccc1N1CCCC1 (stereo unspecified)	i	8	i	i	i	i	·	·	·	·	·	·
Cc1ccccc1N(C(=O)c1snc(C(N)=O)c1N)C(C(=O)NCc1ccccc1)c1ccc(O)cc1 (stereo unspecified)	i	0	i	i	i	i	·	·	·	·	·	·
COc1ccc(Cn2c(-c3ccc(OC)cc3)nc3ccccc32)cc1	i	-1	i	i	i	i	·	·	·	·	·	·
O=C(C1=COCCO1)N1CCN(C(c2ccccc2)c2ccccc2)CC1	i	-10	i	-7*	i	i	·	·	·	·	i	·	TRPC4 sel inh 2=i;TRPC4 spec=1.6%*;HEK293 MPD ctr 2-1=i;HEK293 MPD ctr-1=1.7%*
